Bounds are passed on as bounds.

A word on the half-life: it is how long it takes for the measured level to halve. The low end stands for fast loss, the high end for slow loss.

A short description of data set [1]: Half life in pH 5.8 phosphate buffer at 5 mM by HPLC analysis. Type of data set: physicochemical. The essentials:
(§1)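 Compound at 5 mM in 0.1 M HCl, pH 4.5 acetate buffer, pH 5.8/6.8/7.2 phosphate buffers, SGF (pH 1.2) and SIF (pH 6.8), prepared per Chinese Pharmacopoeia. Samples taken at 0-20 h and analyzed by HPLC-UV. k = 2.303×slope of log C versus time; t1/2 = 0.693/k.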

Data set [2] can be described thus: Half life in pH 7.2 phosphate buffer at 5 mM by HPLC analysis. Type of data set: physicochemical. In short, it runs like this:
as §1

A short description of data set [3]: Half life in pH 1.2 simulated gastric fluid at 5 mM by HPLC analysis. Type of data set: ADME. The essentials: as §1
Data set [4] in a line: Half life in Sprague-Dawley rat liver homogenates at 5 mM by HPLC analysis. Type of data set: ADME, tissue-based. The essentials:
(§2)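 Jejunum and liver homogenates from male SD rats in pH 7.4 PBS, adjusted to 200 µg/mL protein, and rat plasma. Each incubated with compound at 5 mM at 37 °C.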

A short description of data set [5]: Half life in Sprague-Dawley rat plasma at 5 mM by HPLC analysis. It is filed as ADME, cell-free. In short, it runs like this:
as §2

The target of data set [6] is T1, Solute carrier family 15 member 1 (Rattus norvegicus, UniProt P51574).
T1 sequence (P51574 whole entry): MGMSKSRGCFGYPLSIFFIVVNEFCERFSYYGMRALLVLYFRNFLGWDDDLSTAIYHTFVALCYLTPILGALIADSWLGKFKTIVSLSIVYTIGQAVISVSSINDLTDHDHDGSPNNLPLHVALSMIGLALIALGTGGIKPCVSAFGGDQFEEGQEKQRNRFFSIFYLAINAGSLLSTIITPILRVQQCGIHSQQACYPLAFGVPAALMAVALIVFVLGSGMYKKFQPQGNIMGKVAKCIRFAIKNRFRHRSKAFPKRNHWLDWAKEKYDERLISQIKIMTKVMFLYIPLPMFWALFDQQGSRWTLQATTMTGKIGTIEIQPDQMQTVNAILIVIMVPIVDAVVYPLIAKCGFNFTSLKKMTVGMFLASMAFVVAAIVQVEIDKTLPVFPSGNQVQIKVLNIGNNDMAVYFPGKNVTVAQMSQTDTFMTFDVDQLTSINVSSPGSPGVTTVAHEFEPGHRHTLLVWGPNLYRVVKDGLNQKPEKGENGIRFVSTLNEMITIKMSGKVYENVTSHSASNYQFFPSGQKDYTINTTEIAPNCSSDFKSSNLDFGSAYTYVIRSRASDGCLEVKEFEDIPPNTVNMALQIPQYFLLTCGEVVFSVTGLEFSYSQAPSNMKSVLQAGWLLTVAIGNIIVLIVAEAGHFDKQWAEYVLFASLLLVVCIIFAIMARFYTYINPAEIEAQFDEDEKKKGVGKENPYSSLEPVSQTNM
Put plainly: Substrate activity at PEPT1 in Sprague-Dawley rat jejunum assessed as effective permeability at 5 mM measured after 15 to 120 mins by HPLC analysis. The conditions noted are these: 5000 µM. It is filed as ADME, tissue-based. In short, it runs like this: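 In situ single-pass jejunal perfusion in fasted (12 h) male SD rats anaesthetised with urethane 1.5 g/kg i.p. About 10 cm of jejunum was perfused at 0.2 mL/min with pH 6.0 HEPES buffer containing 5 mM compound. Outflow was collected 15–120 min after steady state and assayed by HPLC. Peff was calculated from outlet/inlet concentration and volume ratios and segment radius and length.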

Data set [7] addresses T2, Solute carrier family 22 member 1 (Homo sapiens, UniProt O15245).
T2 sequence (O15245 whole entry): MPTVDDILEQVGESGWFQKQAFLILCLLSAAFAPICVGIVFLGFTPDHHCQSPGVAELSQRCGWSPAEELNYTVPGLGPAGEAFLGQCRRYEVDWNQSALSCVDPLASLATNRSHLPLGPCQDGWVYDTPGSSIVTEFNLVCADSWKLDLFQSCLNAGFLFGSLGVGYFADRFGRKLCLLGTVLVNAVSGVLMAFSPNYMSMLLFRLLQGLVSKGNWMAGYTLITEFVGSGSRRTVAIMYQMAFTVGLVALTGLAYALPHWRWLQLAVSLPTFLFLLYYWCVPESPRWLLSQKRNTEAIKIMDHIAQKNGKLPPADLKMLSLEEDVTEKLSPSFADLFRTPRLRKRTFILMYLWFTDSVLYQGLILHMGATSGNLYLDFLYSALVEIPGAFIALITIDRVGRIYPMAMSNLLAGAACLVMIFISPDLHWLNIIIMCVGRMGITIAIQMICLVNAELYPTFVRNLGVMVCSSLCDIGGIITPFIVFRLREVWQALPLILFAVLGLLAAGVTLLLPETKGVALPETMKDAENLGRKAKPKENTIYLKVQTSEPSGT
The data set can be described thus: Substrate activity at OCT1 in human Caco2 cells assessed as protein-mediated drug uptake at 0.5 mM measured after 10 mins in absence of OCT1 substrate metformin by UPLC-MS/MS analysis. It is filed as ADME, cell-based. The following applies: caco-2, 10 min, 500 µM. The essentials: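 Caco-2 cells in 24-well plates took up 0.5 mM compound for 10 min at 37 °C, with or without 50 mM captopril ([…]) or metformin (OCT1-3 substrate). Cells were washed in ice-cold PBS and homogenised in water; lysate protein was measured and drug assayed by UPLC-MS/MS. n=3.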

The target of data set [8] is T3, Solute carrier organic anion transporter family member 2B1 (Homo sapiens, UniProt O94956).
T3 sequence (O94956 whole entry): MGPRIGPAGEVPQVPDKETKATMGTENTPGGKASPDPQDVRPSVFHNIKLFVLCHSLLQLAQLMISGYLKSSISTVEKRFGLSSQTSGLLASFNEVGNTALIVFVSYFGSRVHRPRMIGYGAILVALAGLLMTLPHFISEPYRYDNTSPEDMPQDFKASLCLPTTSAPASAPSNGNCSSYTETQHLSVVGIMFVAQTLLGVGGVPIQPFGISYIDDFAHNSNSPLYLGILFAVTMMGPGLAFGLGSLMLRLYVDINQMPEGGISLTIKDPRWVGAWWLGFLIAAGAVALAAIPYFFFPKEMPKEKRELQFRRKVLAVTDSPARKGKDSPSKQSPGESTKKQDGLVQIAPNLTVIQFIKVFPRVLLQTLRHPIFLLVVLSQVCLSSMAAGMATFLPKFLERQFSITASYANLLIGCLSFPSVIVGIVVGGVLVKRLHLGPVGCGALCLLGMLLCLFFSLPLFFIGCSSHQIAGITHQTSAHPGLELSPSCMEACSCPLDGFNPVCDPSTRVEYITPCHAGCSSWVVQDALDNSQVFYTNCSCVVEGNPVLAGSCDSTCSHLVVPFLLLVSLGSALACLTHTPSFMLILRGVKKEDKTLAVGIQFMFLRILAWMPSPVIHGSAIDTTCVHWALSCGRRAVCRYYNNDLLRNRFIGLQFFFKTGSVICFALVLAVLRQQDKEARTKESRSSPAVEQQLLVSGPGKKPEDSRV
Put plainly: Substrate activity at OATPB in human Caco2 cells assessed as protein-mediated drug uptake at 0.5 mM measured after 10 mins in absence of OATPB substrate captopril by UPLC-MS/MS analysis. The following applies: caco-2, 10 min, 500 µM.

Consider `O=C1N[C@@H](CO)C(=O)N2C[C@H](O)C[C@@H]12`, for which the half-life at 5000 µM in data set [1], in data set [2], in data set [3], in data set [4] and in data set [5] was over 20 h each time. The Peff result in data set [6] is given as “Permeable”. Also, the Drug uptake result in data set [7] and in data set [8] was “Not Active” throughout.

With `CC(C)[C@H](N)C(=O)OC[C@@H]1NC(=O)[C@@H]2C[C@@H](O)CN2C1=O`, the half-life at 5000 µM is over 20 h in data set [1]; 5.5 h in data set [2]; over 20 h in data set [3]; 0.86 h in data set [4]; 2.9 h in data set [5]. For the same compound, the Peff entry in data set [6] is reported as “Permeable”. The Drug uptake result in data set [7] and in data set [8] was “Not Active” throughout.

The values above are taken from ChEMBL document CHEMBL4373712, “Bioactivatable Pseudotripeptidization of Cyclic Dipeptides To Increase the Affinity toward Oligopeptide Transporter 1 for Enhanced Oral Absorption: An Application to Cyclo(l-Hyp-l-Ser) (JBP485)” (J Med Chem, 2019).
